ChEMBL document CHEMBL1125574, “Structure and DNA binding activity of analogues of 1,5-bis(4-amidinophenoxy)pentane (pentamidine)” (J Med Chem, 1992)

Experiments:
[1] = tested on: Nucleic Acid; experiment: Denaturation temperature change on binding on GC to poly(dGC)-poly(dGC); assay type: functional
Method in brief: (§1)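 Synthetic homopolymer, poly(dA)·poly(dT) or poly(dG-dC)·poly(dG-dC), at an initial absorbance of 0.15 A259. Samples were heated at 18 °C/h while absorbance at 259 nm was logged every 0.2 °C. Tm was taken as the curve midpoint between graphically chosen start and end temperatures. ΔTm is relative to the free polymer's Tm in the same run, averaged over at least two determinations with standard errors.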

[2] = tested on: Nucleic Acid; experiment: DNA binding activity as denaturation temperatures on AT to poly (dA)-poly(dT) normalized to ethidium bromide; assay type: functional
[3] = tested on: Calf thymus DNA; experiment: Denaturation temperature change on binding to calf thymus DNA; assay type: functional
Method in brief: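 Calf thymus DNA at an initial absorbance of 0.3 A259 was heated at 18 °C/h, recording absorbance at 259 nm at 0.2 °C intervals. The melting midpoint was set from graphically selected start and end temperatures. ΔTm was taken against the DNA-alone Tm from the same experiment, as the mean of at least two determinations with standard errors.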

[4] = tested on: Nucleic Acid; experiment: DNA binding property estimated by measuring denaturation temperature on GC to poly (dGC)-poly(dGC), normalized to ethidium bromide
[5] = tested on: Nucleic Acid; experiment: Denaturation temperature change on binding to AT to poly (dA)-poly(dT); assay type: functional; method in brief: as §1

Compound	ΔTm [1]	ΔTm [2]	ΔTm [3]	ΔTm [4]	ΔTm [5]
N=C(N)c1ccc(OCCOc2ccc(C(=N)N)cc2[N+](=O)[O-])c([N+](=O)[O-])c1	1.9	1	5.6	0.4	10.3
Cn1cc(NC(=O)c2cc(NC(=O)CNC(=N)N)cn2C)cc1C(=O)NCCC(=N)N	1.1	4.7	19	0.2	46.6
N=C(N)c1ccc(OCCOc2ccc(C(=N)N)cc2N)c(N)c1	3	1.7	8.8	0.6	16.4
N=C(N)c1ccc(OCCCCOc2ccc(C(=N)N)cc2)cc1	3.1	1.8	8.3	0.6	17.9
N=C(N)c1ccc(OCCCCOc2ccc(C(=N)N)cc2[N+](=O)[O-])c([N+](=O)[O-])c1	3.5	1.5	9.6	0.7	14.7
N=C(N)c1ccc(NCCCCCNc2ccc(C(=N)N)cc2N)c(N)c1	3.3	2.1	11	0.6	20.9
N=C(N)c1ccc(OCCCCCOc2ccc(C(=N)N)cc2)cc1	3.2	2.3	10.7	0.6	22.9
N=C(N)c1ccc(OCCCCCOc2ccc(C(=N)N)cc2Cl)c(Cl)c1	4.6	2.5	10.5	0.9	24.3
N=C(N)c1ccc(OCCCCCCOc2ccc(C(=N)N)cc2)cc1	2.8	1.9	9.1	0.5	19
N=C(N)c1ccc(NCCCNc2ccc(C(=N)N)cc2[N+](=O)[O-])c([N+](=O)[O-])c1	5	2.7	12.4	0.9	26.6
N=C(N)c1ccc(NCCNc2ccc(C(=N)N)cc2N)c(N)c1	3	1.7	9.8	0.6	16.8
COc1cc(C(=N)N)ccc1OCCCOc1ccc(C(=N)N)cc1OC	3.4	3.8	16.3	0.6	38
N=C(N)c1ccc(OCCCCCOc2ccc(C(=N)N)cc2N)c(N)c1	3.2	2.1	10.8	0.6	20.7
N=C(N)c1ccc(NCCCCCCNc2ccc(C(=N)N)cc2N)c(N)c1	3.6	1.5	8.3	0.7	15
N=C(N)c1ccc(NCCCCCNc2ccc(C(=N)N)cc2)cc1	4.4	2.1	11.3	0.8	20.7
N=C(N)c1ccc(OCCCCOc2ccc(C(=N)N)cc2N)c(N)c1	3.7	2	9.6	0.7	19.4
N=C(N)c1cccc(OCCCCOc2cccc(C(=N)N)c2)c1	2.6	1.5	8.1	0.5	15.2
COc1cc(C(=N)N)ccc1OCCCCCOc1ccc(C(=N)N)cc1OC	2.7	2.7	12	0.5	27.2
N=C(N)c1ccc(OCCCCCOc2ccc(C(=N)N)cc2[N+](=O)[O-])c([N+](=O)[O-])c1	3.2	2.2	9.7	0.6	21.6

Compound	ΔTm [1]	ΔTm [2]	ΔTm [3]	ΔTm [4]	ΔTm [5]
N=C(N)c1ccc(-c2cc3ccc(C(=N)N)cc3[nH]2)cc1	6.9	4.2	21.5	1.3	42
CC[n+]1c(-c2ccccc2)c2cc(N)ccc2c2ccc(N)cc21	9.9	1	12.4	1	12.4
Cn1cc(NC(=O)c2cc(NC(=O)c3cc(NC=O)cn3C)cn2C)cc1C(=O)NCCC(=N)N	1.9	3.1	11.5	0.4	30.5
N=C(N)c1ccc(NCCCCCCNc2ccc(C(=N)N)cc2)cc1	2.9	1.3	9.1	0.5	12.9
N=C(N)c1ccc(OCCOc2ccc(C(=N)N)cc2)cc1	1.3	0.8	5.4	0.2	7.5
N=C(N)c1ccc(NCCCNc2ccc(C(=N)N)cc2N)c(N)c1	4.8	2.6	12.4	0.9	25.6
N=C(N)c1ccc(NCCCNc2ccc(C(=N)N)cc2)cc1	3	2.6	11.6	0.6	25.7
N=C(N)c1cccc(OCCCOc2cccc(C(=N)N)c2)c1	3	0.9	7.6	0.6	8.5
N=C(N)c1ccc(OCCCCOc2ccc(C(=N)N)cc2Cl)c(Cl)c1	4.2	2.1	8.9	0.8	20.3
N=C(N)c1ccc(NCCCCCNc2ccc(C(=N)N)cc2[N+](=O)[O-])c([N+](=O)[O-])c1	6.2	2.2	12.7	1.2	22.1
N=C(N)c1cccc(OCCCCCCOc2cccc(C(=N)N)c2)c1	2.5	0.8	7.3	0.5	8.1
N=C(N)c1cccc(OCCCCCOc2cccc(C(=N)N)c2)c1	2.2	0.8	7.6	0.4	7.6
N=C(N)c1ccc(OCCCOc2ccc(C(=N)N)cc2)cc1	4.5	3.2	14.7	0.8	32
N=C(N)c1ccc(OCCCCCCOc2ccc(C(=N)N)cc2N)c(N)c1	2.8	1.9	9.5	0.5	18.4
N=C(N)c1ccc(NCCCCNc2ccc(C(=N)N)cc2)cc1	2.8	1.9	10.3	0.5	18.7
N=C(N)c1ccc(NCCCCNc2ccc(C(=N)N)cc2N)c(N)c1	4.6	1.3	10.5	0.9	13.2
N=C(N)c1ccc(OCCCOc2ccc(C(=N)N)cc2N)c(N)c1	5.2	3.3	13.6	1	32.2
COc1cc(C(=N)N)ccc1OCCCCOc1ccc(C(=N)N)cc1OC	1.1	2.3	10.2	0.2	22.9
